According to ChEMBL document CHEMBL4477278, “Synthesis and evaluation of 8-hydroxyquinolin derivatives substituted with (benzo[d][1,2]selenazol-3(2H)-one) as effective inhibitor of metal-induced Aβ aggregation and antioxidant” (Bioorg Med Chem, 2016):

What was measured:
[1] = Antioxidant activity assessed as H2O2 scavenging at 10 uM measured after 200 to 220 mins in presence of GSH and NADPH; assay type: functional
Summary of the method: (§1)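 Kinetic peroxide removal in 100 mM phosphate buffer pH 7.5 at 25 °C with 1 mM EDTA, 0.25 mM GSH, 0.50 mM NADPH, 1.3 U/mL glutathione reductase, 0.20 mM peroxide and 10 µM catalyst. NADPH consumption followed over time. Means of three independent experiments.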

[2] = Antioxidant activity assessed as glutathione peroxidase-like activity in phosphate buffer measured as initial rate for the reduction of tert-butyl hydroperoxide by GSH at 80 uM in presence of NADPH by coupled reductase assay; assay type: functional
Summary of the method: (§2)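 Coupled reductase assay in 100 mM potassium phosphate pH 7.5 at 25 °C: 2 mM GSH, 1 mM EDTA, 1.3 U/mL glutathione reductase, 0.4 mM NADPH, 80 µM selenium compound. Reaction started with 1.6 mM peroxide. Initial rate is taken from NADPH oxidation at 340 nm over the first 5–10% of reaction (ε 6.22 mM⁻¹cm⁻¹). Triplicate, mean ± SD.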

[3] = Antioxidant activity assessed as t-BuOOH scavenging at 10 uM measured after 300 mins in presence of GSH and NADPH; assay type: functional; summary of the method: as §1
[4] = Antioxidant activity assessed as AAPH radical scavenging activity preincubated for 10 mins followed by AAPH challenge measured as trolox equivalents measured at every min for 120 mins by ORAC-FL assay; assay type: functional
Summary of the method: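 ORAC-FL: compound diluted in 75 mM phosphate buffer pH 7.4, premixed with fluorescein (70 nM final) for 10 min at 37 °C, then AAPH added. Fluorescence (ex 485, em 520 nm) read each minute for 120 min. Net AUC versus blank is converted to Trolox equivalents using a Trolox standard curve (10–100 µM). Triplicates, at least three independent runs.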

[5] = Antioxidant activity assessed as glutathione peroxidase-like activity in phosphate buffer measured as initial rate for the reduction of […] by GSH at 80 uM in presence of NADPH by coupled reductase assay; assay type: functional; summary of the method: as §2
[6] = Antioxidant activity assessed as glutathione peroxidase-like activity in phosphate buffer measured as initial rate for the reduction of cumene hydroperoxide by GSH at 80 uM in presence of NADPH by coupled reductase assay; assay type: functional; summary of the method: as §2
[7] = Antioxidant activity assessed as Cum-OOH scavenging at 10 uM measured after 300 mins in presence of GSH and NADPH; assay type: functional; summary of the method: as §1
[8] = Permeability of the compound at 100 ug/ml measured after 10 hrs by PAMPA-BBB assay; assay type: ADME; settings: read-out: Peff
Summary of the method: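 PAMPA-BBB: filter coated with porcine brain lipid in dodecane (20 mg/mL). Compound is dissolved in DMSO (5 mg/mL) and diluted 50-fold in PBS/EtOH 7:3 to 100 µg/mL in donor wells, with PBS/EtOH acceptor. Plates stand 10 h at 25 °C, then acceptor concentration is read by UV at five wavelengths, four wells, at least three runs. Pe is calculated by formula; assay validated with 13 reference drugs.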

[9] = Metal chelating activity of the compound assessed as Cu2+ complex formation by measuring maximum absorption wave length at 50 uM measured after 30 mins by UV-Vis spectrometry (reference value: 301 nm); assay type: functional
Summary of the method: (§3)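 Compound (50 µM final) with or without metal salt (CuSO4, FeSO4, FeCl3 or ZnCl2, 50 µM final) in 20 mM HEPES, 150 mM NaCl, pH 7.4. After 30 min, UV-vis absorption spectra are recorded at room temperature.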

[10] = Metal chelating activity of the compound assessed as Fe2+ complex formation by measuring maximum absorption wave length at 50 uM measured after 30 mins by UV-Vis spectrometry (reference value: 301 nm); assay type: functional; summary of the method: as §3
[11] = Metal chelating activity of the compound assessed as Zn2+ complex formation by measuring maximum absorption wave length at 50 uM measured after 30 mins by UV-Vis spectrometry (reference value: 301 nm); assay type: functional; summary of the method: as §3
[12] = Metal chelating activity of the compound assessed as Fe3+ complex formation by measuring maximum absorption wave length at 50 uM measured after 30 mins by UV-Vis spectrometry (reference value: 301 nm); assay type: functional; summary of the method: as §3
[13] = Inhibition of Cu2+ induced aggregation of recombinant human amyloid beta (1 to 42) at 50 uM after 24 hrs by thioflavin-T based fluorescence assay
Summary of the method: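 Aβ1–42 (stock in 1% ammonium hydroxide), 25 µM final, with or without CuSO4 (25 µM) and compound (50 µM) in HEPES pH 6.6 with NaCl, incubated 24 h at 37 °C. Samples then diluted tenfold into 50 mM glycine-NaOH pH 8.0 containing 5 µM thioflavin T for fluorescence read-out.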

Structure (SMILES) | Activity [1] | Activity [2] | Activity [3] | Activity (umolequiv/umol) [4] | Activity [5] | Activity [6] | Activity [7] | Papp at 10 h, 100 ug/ml [8] | Activity [9] | Activity [10] | Activity [11] | Activity [12] | inhibition [13]
O=c1c2cccc(F)c2[se]n1-c1ccc2cccc(O)c2n1 | 62% | 55.5 µM/min | 31% | 3.6 | 152 µM/min | 24.1 µM/min | 66% | 11.1 ×10⁻⁶ cm/s | – | – | – | – | –
O=c1c2c(Cl)cccc2[se]n1-c1ccc2cccc(O)c2n1 | 65% | 52.1 µM/min | 38% | 0.9 | 155 µM/min | 35.1 µM/min | 68% | 7.8 ×10⁻⁶ cm/s | – | – | – | – | –
O=c1c2ccccc2[se]n1-c1ccc2cccc(O)c2n1 | – | 14 µM/min | – | – | 49.9 µM/min | 17.1 µM/min | – | – | – | – | – | – | –
O=c1c2cccc(C(F)(F)F)c2[se]n1-c1ccc2cccc(O)c2n1 | – | 31.7 µM/min | – | 0.3 | 132 µM/min | 30 µM/min | – | 13.3 ×10⁻⁶ cm/s | – | – | – | – | –
O=c1c2cc(O)ccc2[se]n1-c1ccc2cccc(O)c2n1 | 60% | 63.4 µM/min | 30% | 2.6 | 106 µM/min | 24.3 µM/min | 47% | 5.9 ×10⁻⁶ cm/s | 316 nm | 297 nm | 304 nm | 300 nm | 60%
O=c1c2c(C(F)(F)F)cccc2[se]n1-c1ccc2cccc(O)c2n1 | 68% | 62 µM/min | 67% | 0.2 | 161 µM/min | 31.7 µM/min | 77% | 10.1 ×10⁻⁶ cm/s | – | – | – | – | 79%
O=c1c2cc(F)ccc2[se]n1-c1ccc2cccc(O)c2n1 | – | 20.4 µM/min | – | – | 64.3 µM/min | 15.9 µM/min | – | – | – | – | – | – | –
O=c1c2cc(C(F)(F)F)ccc2[se]n1-c1ccc2cccc(O)c2n1 | – | 8 µM/min | – | – | 69.9 µM/min | 5.6 µM/min | – | – | – | – | – | – | –
O=c1c2ccc(F)cc2[se]n1-c1ccc2cccc(O)c2n1 | – | 6.4 µM/min | – | – | 77.3 µM/min | 11.1 µM/min | – | – | – | – | – | – | –
O=c1c2ccc(Cl)cc2[se]n1-c1ccc2cccc(O)c2n1 | – | 7.1 µM/min | – | – | 45 µM/min | 23.3 µM/min | – | – | – | – | – | – | –
O=c1c2cc(Cl)ccc2[se]n1-c1ccc2cccc(O)c2n1 | – | 6.9 µM/min | – | – | 45 µM/min | 23.9 µM/min | – | – | – | – | – | – | –
O=c1c2ccc(C(F)(F)F)cc2[se]n1-c1ccc2cccc(O)c2n1 | – | 10.6 µM/min | – | – | 64.2 µM/min | 16.1 µM/min | – | – | – | – | – | – | –
O=c1c2ccccc2[se]n1-c1ccccc1 | – | 47.6 µM/min | – | – | 113 µM/min | 22.6 µM/min | – | – | – | – | – | – | –
Oc1c(I)cc(Cl)c2cccnc12 | – | – | – | 0.5 | – | – | – | – | – | – | – | – | 87%
O=c1c2c(F)cccc2[se]n1-c1ccc2cccc(O)c2n1 | 71% | 47.9 µM/min | 46% | 2.3 | 102 µM/min | 31.4 µM/min | 74% | 7.4 ×10⁻⁶ cm/s | – | – | – | – | 82%
